Experimental data: ChEMBL document CHEMBL4049453, “Discovery of Mixed Pharmacology Melanocortin-3 Agonists and Melanocortin-4 Receptor Tetrapeptide Antagonist Compounds (TACOs) Based on the Sequence Ac-Xaa1-Arg-(pI)DPhe-Xaa4-NH2” (J Med Chem, 2017)
Blank lines part the entries; values can stand above or below the molecule they belong to. Activity calls are given as the source filed them. No cut-off for these calls is given here. Non-standard residues stand in square brackets, D forms with d. Residues, ends and D or L forms follow the SMILES beside them. Bip = N[C@@H](Cc1ccc(-c2ccccc2)cc1)C(=O)O; dPhe(4-I) = N[C@H](Cc1ccc(I)cc1)C(=O)O; 2Nal = N[C@@H](Cc1ccc2ccccc2c1)C(=O)O

How the values were obtained:
[1] = biological target: Melanocortin receptor 3 (Mus musculus) (UniProt P33033); experiment: Antagonist activity at mouse MC3R expressed in HEK293 cells assessed as inhibition of NDP-MSH induced-cAMP accumulation up to 10 uM after 2 hrs by alpha screen assay; assay type: functional, cell-based
Sequence of Melanocortin receptor 3 (Mus musculus) (P33033 whole entry): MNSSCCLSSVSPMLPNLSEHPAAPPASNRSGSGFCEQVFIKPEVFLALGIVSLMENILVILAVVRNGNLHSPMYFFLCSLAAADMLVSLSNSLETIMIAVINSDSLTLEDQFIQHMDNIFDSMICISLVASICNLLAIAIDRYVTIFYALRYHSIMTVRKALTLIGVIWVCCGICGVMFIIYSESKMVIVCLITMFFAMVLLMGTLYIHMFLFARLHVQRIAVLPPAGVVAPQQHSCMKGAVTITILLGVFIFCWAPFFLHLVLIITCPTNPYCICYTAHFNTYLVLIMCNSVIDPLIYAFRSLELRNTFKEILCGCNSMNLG
How it was run: (§1)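 mouse MC3R or MC4R in stably transfected HEK293 cells, AlphaScreen cAMP assay (IBMX stimulation buffer, 2 h RT incubation, then 2 h with donor-bead lysis mix). […] Run in triplicate.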

[2] = biological target: Melanocortin receptor 3 (Mus musculus) (UniProt P33033); experiment: Agonist activity at mouse MC3R expressed in HEK293 cells assessed as induction of cAMP accumulation at 100 uM after 2 hrs by alpha screen assay relative to NDP-MSH; assay type: functional, cell-based
How it was run: (§2)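 HEK293 stably expressing mouse MC1R/MC3R/MC4R/MC5R (pCDNA3). Cells in stimulation buffer (HBSS, 0.5 mM IBMX, 5 mM HEPES, 0.1% BSA, pH 7.4) at 1000 cells/μL with anti-cAMP acceptor beads. Ligand given 10−4 to 10−10 M (or 10−6 to 10−12 M) for 2 h at RT in the dark, then donor beads/biotin-cAMP lysis mix for 2 h. AlphaScreen cAMP read-out, normalized to 10−6 M NDP-MSH as 100%.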

[3] = biological target: Melanocortin receptor 4 (Mus musculus) (UniProt P56450); experiment: Antagonist activity at mouse MC4R expressed in HEK293 cells assessed as inhibition of NDP-MSH induced-cAMP accumulation up to 10 uM after 2 hrs by alpha screen assay; assay type: functional, cell-based; how it was run: as §1
Sequence of Melanocortin receptor 4 (Mus musculus) (P56450 whole entry): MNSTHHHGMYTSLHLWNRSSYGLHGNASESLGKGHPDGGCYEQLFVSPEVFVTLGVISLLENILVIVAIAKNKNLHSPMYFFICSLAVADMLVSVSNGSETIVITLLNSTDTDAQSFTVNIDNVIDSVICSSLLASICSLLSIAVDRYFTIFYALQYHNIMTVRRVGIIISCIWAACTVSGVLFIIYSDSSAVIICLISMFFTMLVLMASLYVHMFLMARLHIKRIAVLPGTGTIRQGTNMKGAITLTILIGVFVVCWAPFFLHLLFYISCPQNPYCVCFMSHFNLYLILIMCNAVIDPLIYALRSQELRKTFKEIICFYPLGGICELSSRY

Melanocortin receptor 4 [4] = biological target: T1, Melanocortin receptor 4 (Mus musculus, UniProt P56450); experiment: Agonist activity at mouse MC4R expressed in HEK293 cells assessed as induction of cAMP accumulation up to 100 uM after 2 hrs by alpha screen assay relative to NDP-MSH; assay type: cell-based; settings: read-out: Activity
T1 sequence (P56450 whole entry): as above

[5] = biological target: Melanocortin receptor 3 (Homo sapiens) (UniProt P41968); experiment: Binding affinity to human MC3R expressed in CHO cells assessed by radioligand displacement
Sequence of Melanocortin receptor 3 (Homo sapiens) (P41968 whole entry): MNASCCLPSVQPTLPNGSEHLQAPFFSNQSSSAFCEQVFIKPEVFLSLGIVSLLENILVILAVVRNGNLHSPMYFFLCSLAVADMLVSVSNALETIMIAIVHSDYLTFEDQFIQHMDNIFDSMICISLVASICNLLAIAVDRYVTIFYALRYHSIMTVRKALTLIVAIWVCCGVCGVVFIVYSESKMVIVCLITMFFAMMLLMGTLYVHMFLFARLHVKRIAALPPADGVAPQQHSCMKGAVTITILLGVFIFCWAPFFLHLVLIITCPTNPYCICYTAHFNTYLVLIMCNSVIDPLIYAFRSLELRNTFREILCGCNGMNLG

Melanocortin receptor 4 [6] = biological target: T2, Melanocortin receptor 4 (Homo sapiens, UniProt P32245); experiment: Agonist activity at human MC4R expressed in CHO cells assessed as induction of cAMP activation after 45 mins; assay type: cell-based; settings: 0.75 h
T2 sequence (P32245 whole entry): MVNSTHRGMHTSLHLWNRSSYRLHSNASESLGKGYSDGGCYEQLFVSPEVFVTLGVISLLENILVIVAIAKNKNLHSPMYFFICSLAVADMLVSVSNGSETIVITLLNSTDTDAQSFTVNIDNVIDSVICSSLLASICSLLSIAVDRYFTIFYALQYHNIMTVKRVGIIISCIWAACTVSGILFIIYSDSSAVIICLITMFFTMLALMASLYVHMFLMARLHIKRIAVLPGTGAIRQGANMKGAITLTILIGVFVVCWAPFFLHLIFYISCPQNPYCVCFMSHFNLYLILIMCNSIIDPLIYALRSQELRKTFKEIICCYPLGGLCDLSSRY

Melanocortin receptor 4 [7] = biological target: T2, Melanocortin receptor 4; experiment: Agonist activity at human MC4R expressed in CHO cells assessed as induction of cAMP activation after 45 mins relative to alpha MSH; assay type: cell-based; settings: 0.75 h
Melanocortin receptor 4 [8] = biological target: T2, Melanocortin receptor 4; experiment: Antagonist activity at human MC4R expressed in CHO cells assessed as inhibition of aplha MSH-induced cAMP activation after 45 mins; assay type: functional, cell-based
Melanocortin receptor 4 [9] = biological target: T1, Melanocortin receptor 4; experiment: Agonist activity at mouse MC4R expressed in HEK293 cells assessed as induction of cAMP accumulation at 100 uM after 2 hrs by alpha screen assay relative to NDP-MSH; assay type: cell-based; how it was run: as §2
[10] = biological target: Melanocyte-stimulating hormone receptor (Mus musculus) (UniProt Q01727); experiment: Agonist activity at mouse MC1R expressed in HEK293 cells assessed as induction of cAMP accumulation at 100 uM after 2 hrs by alpha screen assay relative to NDP-MSH; assay type: functional, cell-based; how it was run: as §2
Sequence of Melanocyte-stimulating hormone receptor (Mus musculus) (Q01727 whole entry, looked up): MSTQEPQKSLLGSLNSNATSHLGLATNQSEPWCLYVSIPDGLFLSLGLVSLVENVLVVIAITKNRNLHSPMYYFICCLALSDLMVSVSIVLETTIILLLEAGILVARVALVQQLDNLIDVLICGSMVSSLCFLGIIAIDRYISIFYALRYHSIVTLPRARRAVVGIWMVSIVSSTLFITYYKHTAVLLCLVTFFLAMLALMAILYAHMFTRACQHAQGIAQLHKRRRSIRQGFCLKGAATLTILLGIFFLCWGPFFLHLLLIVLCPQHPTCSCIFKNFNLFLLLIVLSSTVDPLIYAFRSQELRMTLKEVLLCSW

[11] = biological target: Melanocortin receptor 5 (Mus musculus) (UniProt P41149); experiment: Agonist activity at mouse MC5R expressed in HEK293 cells assessed as induction of cAMP accumulation at 100 uM after 2 hrs by alpha screen assay relative to NDP-MSH; assay type: functional, cell-based; how it was run: as §2
Sequence of Melanocortin receptor 5 (Mus musculus) (P41149 whole entry): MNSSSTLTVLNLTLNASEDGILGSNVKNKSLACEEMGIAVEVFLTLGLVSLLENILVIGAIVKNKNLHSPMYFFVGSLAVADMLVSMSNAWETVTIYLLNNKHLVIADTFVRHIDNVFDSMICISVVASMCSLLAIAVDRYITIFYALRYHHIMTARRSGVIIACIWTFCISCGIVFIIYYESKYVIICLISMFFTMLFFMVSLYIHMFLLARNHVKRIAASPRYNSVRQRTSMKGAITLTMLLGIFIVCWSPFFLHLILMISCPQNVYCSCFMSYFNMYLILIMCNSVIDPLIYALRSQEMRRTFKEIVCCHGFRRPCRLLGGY

[12] = biological target: Melanocyte-stimulating hormone receptor (Mus musculus) (UniProt Q01727); experiment: Agonist activity at mouse MC1R expressed in HEK293 cells assessed as induction of cAMP accumulation up to 100 uM after 2 hrs by alpha screen assay relative to NDP-MSH; assay type: functional, cell-based; how it was run: as §2
[13] = biological target: Melanocortin receptor 3 (Mus musculus) (UniProt P33033); experiment: Agonist activity at mouse MC3R expressed in HEK293 cells assessed as induction of cAMP accumulation up to 100 uM after 2 hrs by alpha screen assay relative to NDP-MSH; assay type: functional, cell-based; how it was run: as §2
[14] = biological target: Melanocortin receptor 5 (Mus musculus) (UniProt P41149); experiment: Agonist activity at mouse MC5R expressed in HEK293 cells assessed as induction of cAMP accumulation up to 100 uM after 2 hrs by alpha screen assay relative to NDP-MSH; assay type: functional, cell-based; how it was run: as §2
Melanocortin receptor 4 [15] = biological target: T1, Melanocortin receptor 4; experiment: Agonist activity at mouse MC4R expressed in HEK293 cells assessed as induction of cAMP accumulation after 2 hrs by alpha screen assay; assay type: cell-based

inhibition [1]: inactive
Activity [2]: 39%
inhibition [3]: inactive
Emax (Melanocortin receptor 4 [4]): < 20%
SMILES: CC(=O)N[C@@H](Cc1ccc2ccccc2c1)C(=O)N[C@@H](CCCNC(=N)N)C(=O)N[C@H](Cc1ccc(I)cc1)C(=O)N[C@@H](Cc1ccc2ccccc2c1)C(N)=O (Ac-[2Nal]R[dPhe(4-I)][2Nal]-NH2)

IC50 [5]: 75 nM
Activity (Melanocortin receptor 4 [6]): 0.3 nM
Emax (Melanocortin receptor 4 [7]): > 35%
Ki (Melanocortin receptor 4 [8]): 0.79 nM
Kb (Melanocortin receptor 4 [8]; read-out: pA2 (converted)): 0.794 nM
SMILES: N=C(N)NCCC[C@H](NC(=O)[C@@H](Cc1ccc(I)cc1)NC(=O)[C@@H]1Cc2ccccc2CN1)C(=O)N[C@@H](Cc1c[nH]c2ccccc12)C(N)=O

inhibition [1]: inactive
Activity [2]: 34%
inhibition [3]: inactive
Activity (Melanocortin receptor 4 [9]): 38%
Activity [10]: 36%
Activity [11]: 41%
SMILES: CC(=O)N[C@@H](Cc1csc2ccccc12)C(=O)N[C@@H](CCCNC(=N)N)C(=O)N[C@H](Cc1ccc(I)cc1)C(=O)N[C@H](Cc1ccc2ccccc2c1)C(N)=O

Activity [12]: < 20%
inhibition [1]: inactive
inhibition [3]: inactive
Activity [13]: < 20%
Activity [14]: < 20%
SMILES: CC(=O)N[C@@H](Cc1ccc(-c2ccccc2)cc1)C(=O)N[C@@H](CCCNC(=N)N)C(=O)N[C@H](Cc1ccc(I)cc1)C(=O)N[C@@H](Cc1ccc(-c2ccccc2)cc1)C(N)=O (Ac-[Bip]R[dPhe(4-I)][Bip]-NH2)

Emax (Melanocortin receptor 4 [4]): < 20%
EC50 (Melanocortin receptor 4 [15]): > 100000 nM
SMILES: CC(=O)N[C@@H](CCCNC(=N)N)C(=O)N[C@@H](CCCNC(=N)N)C(=O)N[C@H](Cc1ccc(I)cc1)C(=O)N[C@H](Cc1ccc2ccccc2c1)C(N)=O
